Measurements published in ChEMBL document CHEMBL3407438, “Discovery of potent, orally bioavailable, small-molecule inhibitors of WNT signaling from a cell-based pathway screen” (J Med Chem, 2015).

Columns and labels:
[1] = AUC in NMRI mouse at 0.5 mg/kg, po; format: ADME, organism-based; parameters: dose 0.5 mg/kg, route oral; settings: plasma
Summary of the method: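 Female NMRI mice (n = 5) given a single iv bolus (0.2 mg/kg per compound) or oral gavage (0.5 mg/kg per compound) as a cassette, in DMSO/PEG 200/water. Serial retro-orbital blood was drawn under isoflurane from 3 animals per route at 0.1 (iv), 0.25 (po), 0.5, 1, 2, 4 and 6 h. Plasma was quantified by LC–MS/MS.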

[2] = AUC in Wistar rat at 0.2 mg/kg, iv; format: ADME, organism-based; parameters: dose 0.2 mg/kg, route intravenous; settings: plasma
Summary of the method: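 Male Wistar rats (n = 6) received cassette dosing, either iv bolus at 0.2 mg/kg or oral gavage at 0.5 mg/kg per compound, in DMSO/PEG 200/water. Plasma levels were measured by UPLC–MS/MS.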

[3] = cells; settings: Homo sapiens, RKO-F1522, 24 h

SMILES: Cn1cc(-c2ccc(-c3cncc(Cl)c3N3CCC4(CCNC4=O)CC3)cc2)cn1
- AUC [1]: 143 ng·h/mL
- AUC [2]: 130 ng·h/mL
- IC50 [3]: > 10 µM
